How the values were obtained:
[1] = target: Fibroblast growth factor receptor 1 (Homo sapiens, UniProt P11362); test: Inhibition of His-tagged cytoplasmic recombinant human FGFR1 (308 to 731 residues) expressed in baculovirus expression system using Tyr 4 peptide as substrate incubated for 1 hr by FRET-based Z'-Lyte assay
[2] = target: Fibroblast growth factor receptor 2 (Homo sapiens, UniProt P21802); test: Inhibition of His-tagged cytoplasmic recombinant human FGFR2 (403 to 822 residues) expressed in baculovirus expression system using Tyr 4 peptide as substrate incubated for 1 hr by FRET-based Z'-Lyte assay
Chain of Fibroblast growth factor receptor 2 (P21802 whole entry, the tested form may be a part): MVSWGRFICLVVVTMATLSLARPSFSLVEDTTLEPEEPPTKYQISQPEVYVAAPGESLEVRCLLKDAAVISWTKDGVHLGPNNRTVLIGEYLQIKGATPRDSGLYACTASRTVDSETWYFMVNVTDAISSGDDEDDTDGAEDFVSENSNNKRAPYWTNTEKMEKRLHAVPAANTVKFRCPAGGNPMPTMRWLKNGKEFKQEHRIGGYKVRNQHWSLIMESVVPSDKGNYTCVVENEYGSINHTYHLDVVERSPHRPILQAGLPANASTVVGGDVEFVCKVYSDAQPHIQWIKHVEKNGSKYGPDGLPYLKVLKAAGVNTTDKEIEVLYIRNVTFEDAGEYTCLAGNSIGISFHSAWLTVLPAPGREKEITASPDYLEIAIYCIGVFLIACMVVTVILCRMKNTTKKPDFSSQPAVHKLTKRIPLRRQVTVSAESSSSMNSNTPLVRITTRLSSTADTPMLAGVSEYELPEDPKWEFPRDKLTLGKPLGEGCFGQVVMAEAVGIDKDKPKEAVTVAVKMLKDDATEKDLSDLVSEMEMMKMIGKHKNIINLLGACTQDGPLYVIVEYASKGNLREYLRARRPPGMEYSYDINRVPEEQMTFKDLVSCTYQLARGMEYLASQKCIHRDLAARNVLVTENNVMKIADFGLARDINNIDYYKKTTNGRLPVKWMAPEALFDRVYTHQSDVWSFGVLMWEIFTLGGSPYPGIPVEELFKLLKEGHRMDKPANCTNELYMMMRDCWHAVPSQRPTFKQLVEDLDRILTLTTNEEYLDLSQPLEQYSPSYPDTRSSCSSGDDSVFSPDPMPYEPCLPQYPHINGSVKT

[3] = target: Fibroblast growth factor receptor 3 (Homo sapiens, UniProt P22607); test: Inhibition of His-tagged cytoplasmic recombinant human FGFR3 (399 to 806 residues) expressed in baculovirus expression system using Tyr 4 peptide as substrate incubated for 1 hr by FRET-based Z'-Lyte assay
Chain of Fibroblast growth factor receptor 3 (P22607 whole entry, the tested form may be a part): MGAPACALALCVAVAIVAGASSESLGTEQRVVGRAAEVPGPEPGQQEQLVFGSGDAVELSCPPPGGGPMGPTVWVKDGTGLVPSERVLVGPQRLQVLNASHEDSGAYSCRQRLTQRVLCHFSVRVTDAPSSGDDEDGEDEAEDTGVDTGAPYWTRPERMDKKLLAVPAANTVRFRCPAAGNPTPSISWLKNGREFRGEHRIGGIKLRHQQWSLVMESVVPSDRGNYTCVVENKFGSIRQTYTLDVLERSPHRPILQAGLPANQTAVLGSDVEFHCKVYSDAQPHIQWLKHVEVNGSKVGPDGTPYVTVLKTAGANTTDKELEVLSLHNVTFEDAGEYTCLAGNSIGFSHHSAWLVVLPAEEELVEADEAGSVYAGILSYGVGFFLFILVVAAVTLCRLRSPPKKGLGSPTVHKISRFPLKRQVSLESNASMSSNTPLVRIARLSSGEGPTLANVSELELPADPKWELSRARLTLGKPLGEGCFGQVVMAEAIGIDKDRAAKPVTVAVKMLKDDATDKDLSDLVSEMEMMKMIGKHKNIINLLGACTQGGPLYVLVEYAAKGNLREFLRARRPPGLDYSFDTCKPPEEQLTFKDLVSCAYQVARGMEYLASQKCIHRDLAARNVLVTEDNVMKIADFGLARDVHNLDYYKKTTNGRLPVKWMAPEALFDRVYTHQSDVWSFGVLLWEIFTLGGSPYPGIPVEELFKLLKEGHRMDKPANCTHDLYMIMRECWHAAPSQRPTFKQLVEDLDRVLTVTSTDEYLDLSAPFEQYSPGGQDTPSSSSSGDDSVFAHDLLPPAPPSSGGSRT

MDA-MB-453 [4] = test: Antiproliferative activity against human MDA-MB-453 cells harboring FGFR4 Y367C mutant after 72 hrs by CCK8 assay; conditions: MDA-MB-453, 72 h
MCF7 = test: Antiproliferative activity against human MCF7 cells expressing low levels of FGFR4 after 72 hrs by CCK8 assay; conditions: MCF7, 72 h
MDA-MB-231 = test: Antiproliferative activity against human MDA-MB-231 cells expressing low levels of FGFR4 after 72 hrs by CCK8 assay; conditions: MDA-MB-231, 72 h
[5] = target: T1, Fibroblast growth factor receptor 4 (Homo sapiens, UniProt P22455); test: Inhibition of His-tagged cytoplasmic recombinant human FGFR4 ([…] residues) expressed in baculovirus expression system using Tyr 4 peptide as substrate incubated for 1 hr by FRET-based Z'-Lyte assay
Target sequence in this assay (P22455 whole entry): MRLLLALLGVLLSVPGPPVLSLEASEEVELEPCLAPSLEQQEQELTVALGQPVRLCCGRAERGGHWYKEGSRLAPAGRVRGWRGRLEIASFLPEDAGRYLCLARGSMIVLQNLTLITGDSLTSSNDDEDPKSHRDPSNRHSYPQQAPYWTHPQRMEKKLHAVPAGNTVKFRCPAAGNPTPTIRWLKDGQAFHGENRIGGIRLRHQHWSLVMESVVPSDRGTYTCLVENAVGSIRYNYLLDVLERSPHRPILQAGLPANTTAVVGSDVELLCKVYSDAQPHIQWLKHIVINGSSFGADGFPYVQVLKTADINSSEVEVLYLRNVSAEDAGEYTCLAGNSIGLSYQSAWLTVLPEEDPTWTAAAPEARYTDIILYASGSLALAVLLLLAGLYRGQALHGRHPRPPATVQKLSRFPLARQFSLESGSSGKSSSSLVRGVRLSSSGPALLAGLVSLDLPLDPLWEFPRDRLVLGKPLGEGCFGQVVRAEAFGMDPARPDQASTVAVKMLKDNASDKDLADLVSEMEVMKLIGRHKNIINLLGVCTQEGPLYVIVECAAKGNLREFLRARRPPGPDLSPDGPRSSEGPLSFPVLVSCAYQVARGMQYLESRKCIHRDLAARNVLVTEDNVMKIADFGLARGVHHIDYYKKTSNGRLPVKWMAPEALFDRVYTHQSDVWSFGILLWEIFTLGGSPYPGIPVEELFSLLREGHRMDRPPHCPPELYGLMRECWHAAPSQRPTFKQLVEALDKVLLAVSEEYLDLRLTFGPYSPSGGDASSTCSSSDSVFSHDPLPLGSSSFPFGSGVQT

[6] = target: SRSF protein kinase 3 (Homo sapiens) (UniProt Q9UPE1); test: Inhibition of human SRSF protein kinase 3 at 1 uM after 1 hr by KINOMEscan assay relative to control
Chain of SRSF protein kinase 3 (Homo sapiens) (Q9UPE1 whole entry): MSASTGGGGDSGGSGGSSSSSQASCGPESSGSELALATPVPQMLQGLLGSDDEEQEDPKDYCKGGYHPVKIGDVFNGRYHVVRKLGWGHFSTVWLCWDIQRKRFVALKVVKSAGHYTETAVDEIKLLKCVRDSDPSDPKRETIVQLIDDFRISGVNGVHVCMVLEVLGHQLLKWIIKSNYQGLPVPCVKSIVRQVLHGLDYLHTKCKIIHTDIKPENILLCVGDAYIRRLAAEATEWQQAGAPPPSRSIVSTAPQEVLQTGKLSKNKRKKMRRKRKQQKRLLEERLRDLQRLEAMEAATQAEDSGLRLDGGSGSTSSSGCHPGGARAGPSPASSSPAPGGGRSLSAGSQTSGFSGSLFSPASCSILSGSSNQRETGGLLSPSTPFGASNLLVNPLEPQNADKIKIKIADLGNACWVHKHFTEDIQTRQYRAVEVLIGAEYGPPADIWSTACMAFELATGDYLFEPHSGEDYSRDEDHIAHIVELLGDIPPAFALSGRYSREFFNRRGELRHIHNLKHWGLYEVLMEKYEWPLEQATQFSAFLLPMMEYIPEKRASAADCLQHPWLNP
Method in brief: (§1)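 Kinome-wide competition binding screen across 468 kinases, with compound at 1.0 µM.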

[7] = target: Calcium/calmodulin-dependent protein kinase type 1D (Homo sapiens) (UniProt Q8IU85); test: Inhibition of human CAMK1D at 1 uM after 1 hr by KINOMEscan assay relative to control; method in brief: as §1
Chain of Calcium/calmodulin-dependent protein kinase type 1D (Homo sapiens) (Q8IU85 whole entry, looked up): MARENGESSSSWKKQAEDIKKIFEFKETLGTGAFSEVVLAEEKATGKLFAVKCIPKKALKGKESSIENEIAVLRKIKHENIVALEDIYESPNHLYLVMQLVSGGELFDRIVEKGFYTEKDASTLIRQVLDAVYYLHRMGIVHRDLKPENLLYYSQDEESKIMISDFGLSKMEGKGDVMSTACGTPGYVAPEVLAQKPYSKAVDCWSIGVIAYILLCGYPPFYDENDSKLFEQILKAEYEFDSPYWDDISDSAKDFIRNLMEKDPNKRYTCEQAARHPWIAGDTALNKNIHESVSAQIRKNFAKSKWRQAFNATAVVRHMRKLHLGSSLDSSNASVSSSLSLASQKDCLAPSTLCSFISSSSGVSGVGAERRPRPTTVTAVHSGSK

MDA-MB-453 [8] = test: Effect on total FRS2 levels in human MDA-MB-453 cells at 3 to 300 nM after 4 hrs by Western blot method; assay type: ADME, cell-based; conditions: mda-mb-453, 4 h, 0.3 µM
Method in brief: (§2)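 MDA-MB-453 cells (FGFR4 Y367C) were treated with or without compound for 4 h at the indicated concentrations. Cells were then harvested, and total and phosphorylated FGFR4, FRS2, ERK1/2 and Akt were read by Western blot.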

[9] = target: G protein-coupled receptor kinase 4 (Homo sapiens) (UniProt P32298); test: Inhibition of human GRK4 at 1 uM after 1 hr by KINOMEscan assay relative to control; method in brief: as §1
Chain of G protein-coupled receptor kinase 4 (Homo sapiens) (P32298 whole entry, looked up): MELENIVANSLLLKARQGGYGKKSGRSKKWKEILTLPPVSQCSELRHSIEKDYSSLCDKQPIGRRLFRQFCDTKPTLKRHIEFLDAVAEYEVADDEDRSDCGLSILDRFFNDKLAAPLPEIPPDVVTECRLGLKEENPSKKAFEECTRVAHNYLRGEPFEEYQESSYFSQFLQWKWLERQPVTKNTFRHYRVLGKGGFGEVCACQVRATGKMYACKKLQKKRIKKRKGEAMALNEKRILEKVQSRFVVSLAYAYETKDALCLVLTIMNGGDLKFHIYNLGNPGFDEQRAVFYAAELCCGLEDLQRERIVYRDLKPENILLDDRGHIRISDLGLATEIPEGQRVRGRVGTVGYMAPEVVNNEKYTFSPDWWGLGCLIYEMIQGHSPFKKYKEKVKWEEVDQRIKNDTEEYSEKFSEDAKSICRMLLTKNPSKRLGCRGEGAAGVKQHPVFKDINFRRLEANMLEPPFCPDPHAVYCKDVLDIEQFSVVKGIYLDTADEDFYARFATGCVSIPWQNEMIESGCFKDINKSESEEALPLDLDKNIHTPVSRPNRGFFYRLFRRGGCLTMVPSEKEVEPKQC

[10] = target: T1, Fibroblast growth factor receptor 4; test: Binding affinity to ATP binding site of human FGFR4 after 1 hr by qPCR method
Method in brief: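 The Kd for FGFR4 was measured in an active-site-dependent competition binding assay against the ATP-binding site.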
Target sequence in this assay (P22455 whole entry): as the sequence (P22455 whole entry) above

MDA-MB-453 [11] = test: Induction of apoptosis in human MDA-MB-453 cells after 48 hrs by annexin V/[…] staining-based flow cytometric method; assay type: functional, cell-based
MDA-MB-453 [12] = test: Effect on total AKT levels in human MDA-MB-453 cells at 3 to 300 nM after 4 hrs by Western blot method; assay type: ADME, cell-based; conditions: mda-mb-453, 4 h, 0.3 µM; method in brief: as §2
[13] = target: T1, Fibroblast growth factor receptor 4; conditions: 1 uM
MDA-MB-453 [14] = test: Effect on total ERK1/2 levels in human MDA-MB-453 cells at 3 to 300 nM after 4 hrs by Western blot method; assay type: ADME, cell-based; conditions: mda-mb-453, 4 h, 0.3 µM; method in brief: as §2

Chain of Fibroblast growth factor receptor 1 (P11362 whole entry, the tested form may be a part): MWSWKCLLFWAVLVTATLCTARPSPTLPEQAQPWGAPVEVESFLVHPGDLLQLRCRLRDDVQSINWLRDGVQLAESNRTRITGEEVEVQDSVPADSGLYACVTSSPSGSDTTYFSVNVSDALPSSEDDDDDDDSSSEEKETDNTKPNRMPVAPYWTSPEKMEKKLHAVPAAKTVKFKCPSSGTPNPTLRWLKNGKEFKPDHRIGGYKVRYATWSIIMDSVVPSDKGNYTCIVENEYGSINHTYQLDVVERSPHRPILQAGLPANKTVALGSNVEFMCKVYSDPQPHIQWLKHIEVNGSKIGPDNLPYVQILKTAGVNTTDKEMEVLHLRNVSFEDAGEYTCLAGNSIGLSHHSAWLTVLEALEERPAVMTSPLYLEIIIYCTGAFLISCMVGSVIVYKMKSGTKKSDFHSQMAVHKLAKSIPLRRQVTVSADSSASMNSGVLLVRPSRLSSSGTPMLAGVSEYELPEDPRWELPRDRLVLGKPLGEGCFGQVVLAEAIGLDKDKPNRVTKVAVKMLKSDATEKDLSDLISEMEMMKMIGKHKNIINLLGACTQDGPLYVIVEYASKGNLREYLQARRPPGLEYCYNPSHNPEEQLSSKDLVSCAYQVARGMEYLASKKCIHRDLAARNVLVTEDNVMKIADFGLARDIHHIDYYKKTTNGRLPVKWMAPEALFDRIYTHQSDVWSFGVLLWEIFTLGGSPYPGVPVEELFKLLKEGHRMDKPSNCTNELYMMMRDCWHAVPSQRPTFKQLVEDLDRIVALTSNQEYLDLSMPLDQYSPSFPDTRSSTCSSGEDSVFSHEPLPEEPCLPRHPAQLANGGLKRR

Work on `C=CC(=O)Nc1cccc(OC(C)C)c1Nc1ncc(OCc2c(Cl)c(OC)cc(OC)c2Cl)cn1` yielded an IC50 [1] greater than 10 µM, an IC50 [2] greater than 10 µM and an IC50 [3] greater than 10 µM.

Compound `C=CC(=O)Nc1cccc(F)c1Nc1ncc(OCc2c(Cl)c(OC)cc(OC)c2Cl)cn1` has an IC50 [2] of 0.397 µM and an IC50 [3] of 4.3 µM.

In the case of `C=CC(=O)Nc1cccc(Cl)c1Nc1ncc(OCc2c(Cl)cccc2Cl)cn1`, the IC50 [1] is reported as greater than 10 µM, the IC50 [2] is reported as greater than 10 µM and the IC50 [3] is reported as greater than 10 µM.

For `C=CC(=O)Nc1cccc(Cl)c1Nc1ncc(OCc2cc(OC)cc(OC)c2Cl)cn1`, the IC50 [2] was greater than 10 µM and the IC50 [3] was greater than 10 µM.

For `C=CC(=O)Nc1cccc(Cl)c1Nc1ncc(OCc2c(Cl)c(OC)cc(OC)c2Cl)cn1`, the IC50 (MDA-MB-453 [4]) was 0.65 µM, the IC50 [2] was greater than 10 µM and the IC50 (MCF7) was greater than 10 µM. The IC50 (MDA-MB-231) was greater than 10 µM and the IC50 [3] was greater than 10 µM.

With `C=CC(=O)Nc1cccc(OCC)c1Nc1ncc(OCc2c(Cl)c(OC)cc(OC)c2Cl)cn1` the IC50 [1] was greater than 10 µM, the IC50 [2] was greater than 10 µM and the IC50 [3] was greater than 10 µM.

With `C=CC(=O)Nc1ccccc1Nc1ncc(OCc2c(Cl)c(OC)cc(OC)c2Cl)cn1` the IC50 [2] was 0.312 µM and the IC50 [3] was 1.2 µM.

`C=CC(=O)Nc1cccc(Cl)c1Nc1ncc(OC(C)c2c(Cl)c(OC)cc(OC)c2Cl)cn1` (stereo not given) showed an IC50 [2] greater than 10 µM and an IC50 [3] greater than 10 µM.

For `C=CC(=O)Nc1cc(Cl)cc(Cl)c1Nc1ncc(OCc2c(Cl)c(OC)cc(OC)c2Cl)cn1`, the IC50 (MDA-MB-453 [4]) was 0.87 µM, the IC50 [2] was greater than 10 µM and the IC50 (MCF7) was greater than 10 µM. It also gave an IC50 (MDA-MB-231) greater than 10 µM and an IC50 [3] greater than 10 µM.

With `C=CC(=O)Nc1cccc(C)c1Nc1ncc(OCc2c(Cl)c(OC)cc(OC)c2Cl)cn1` the IC50 (MDA-MB-453 [4]) was 0.22 µM, the IC50 (MCF7) was greater than 10 µM and the IC50 (MDA-MB-231) was greater than 10 µM.

With `C=CC(=O)Nc1cccc(Cl)c1Nc1ncc(OCc2cc(OC)ccc2Cl)cn1` the IC50 [2] was greater than 10 µM and the IC50 [3] was greater than 10 µM.

Compound `C=CC(=O)Nc1cccc(Cl)c1Nc1ncc(OCc2ccccc2Cl)cn1` has an IC50 [1] greater than 10 µM, an IC50 [2] greater than 10 µM and an IC50 [3] greater than 10 µM.

`C=CC(=O)Nc1cccc(CC)c1Nc1ncc(OCc2c(Cl)c(OC)cc(OC)c2Cl)cn1` gave an IC50 [2] greater than 10 µM and an IC50 [3] greater than 10 µM.

`C=CC(=O)Nc1cccc(Cl)c1Nc1ncc(OCc2cc(OC)cc(OC)c2)cn1` gave an IC50 [2] greater than 10 µM and an IC50 [3] greater than 10 µM.

`C=CC(=O)Nc1cccc(Cl)c1Nc1ncc(OCc2cccc(OC)c2)cn1` was tested, and the IC50 [1] was greater than 10 µM, the IC50 [2] was greater than 10 µM and the IC50 [3] was greater than 10 µM.

`C=CC(=O)Nc1cc(C)ccc1Nc1ncc(OCc2c(Cl)c(OC)cc(OC)c2Cl)cn1` was tested, and the IC50 [2] was greater than 10 µM and the IC50 [3] was greater than 10 µM.

`C=CC(=O)Nc1cccc(C)c1Nc1ncc2cc(-c3c(Cl)c(OC)cc(OC)c3Cl)ccc2n1` was tested, and the IC50 (MDA-MB-453 [4]) was 0.32 µM, the IC50 [1] was 0.24 µM and the IC50 (MCF7) was 2.34 µM. The IC50 (MDA-MB-231) was 3.76 µM and the IC50 [3] was 0.244 µM.

Compound `C=CC(=O)Nc1cc(C(F)(F)F)cc(Cl)c1Nc1ncc(OCc2c(Cl)c(OC)cc(OC)c2Cl)cn1` has an IC50 [1] greater than 10 µM, an IC50 [2] greater than 10 µM and an IC50 [3] greater than 10 µM.

Compound `C=CC(=O)Nc1cccc(OC)c1Nc1ncc(OCc2c(Cl)c(OC)cc(OC)c2Cl)cn1` has an IC50 (MDA-MB-453 [4]) of 0.21 µM, an IC50 [2] greater than 10 µM and an IC50 (MCF7) of 1.18 µM. It also gave an IC50 (MDA-MB-231) of 2.14 µM and an IC50 [3] greater than 10 µM.

For `C=CC(=O)Nc1cccc(C)c1Nc1ncc(NCc2c(Cl)c(OC)cc(OC)c2Cl)cn1`, the IC50 [2] was greater than 10 µM and the IC50 [3] was greater than 10 µM.

Compound `C=CC(=O)Nc1ccc(C)cc1Nc1ncc(OCc2c(Cl)c(OC)cc(OC)c2Cl)cn1` has an IC50 [2] greater than 10 µM and an IC50 [3] greater than 10 µM.

`C=CC(=O)Nc1cccc(Cl)c1Nc1ncc(OCc2c(Cl)ccc(OC)c2Cl)cn1` showed an IC50 [2] greater than 10 µM and an IC50 [3] greater than 10 µM.

Compound `C=CC(=O)Nc1c(C)cccc1Nc1ncc(OCc2c(Cl)c(OC)cc(OC)c2Cl)cn1` has an IC50 [5] greater than 10 µM, an IC50 [2] greater than 10 µM and an IC50 [3] greater than 10 µM.

Compound `C=CC(=O)Nc1cccc(C(F)(F)F)c1Nc1ncc(OCc2c(Cl)c(OC)cc(OC)c2Cl)cn1` has an IC50 [1] greater than 10 µM, an IC50 [2] greater than 10 µM and an IC50 [3] greater than 10 µM.

`C=CC(=O)Nc1cc(F)cc(Cl)c1Nc1ncc(OCc2c(Cl)c(OC)cc(OC)c2Cl)cn1` showed an IC50 [5] of 0.0026 µM, an inhibition [6] of 88% and an IC50 (MDA-MB-453 [4]) of 0.38 µM. For the same compound, the inhibition [7] was 94.7%, the Activity (MDA-MB-453 [8]) was “Non-Toxic” and the inhibition [9] was 92.8%. The Kd [10] was 0.0033 µM, the Activity (MDA-MB-453 [11]) was “Dose-dependent effect” and the Activity (MDA-MB-453 [12]) was “Non-Toxic”. It also gave an IC50 [1] greater than 10 µM, an IC50 [2] greater than 10 µM and an inhibition [13] of 99.5%. The IC50 (MCF7) was greater than 10 µM, the IC50 (MDA-MB-231) was greater than 10 µM and the Activity (MDA-MB-453 [14]) was “Non-Toxic”. For the same compound, the IC50 [3] was greater than 10 µM.

Work on `CCC(=O)Nc1cccc(Cl)c1Nc1ncc(OCc2c(Cl)c(OC)cc(OC)c2Cl)cn1` yielded an IC50 [5] greater than 10 µM, an IC50 [2] greater than 10 µM and an IC50 [3] greater than 10 µM.

In the case of `C=CC(=O)Nc1cccc(Cl)c1Nc1ncc(OCc2cccc(OC)c2Cl)cn1`, the IC50 [2] is reported as greater than 10 µM and the IC50 [3] is reported as greater than 10 µM.
